Results from PMC8173612 (ACS Omega, 2021).
In brackets after ≈: the same amount, converted by molar mass. Like-named read-outs stand apart in the source and are kept apart here.

Key:
[1] = in deionized water, cyclohexane, petroleum ether, and hexane; cited from earlier work
[2] = Solubility screening of selected solvents; assay type: physicochemical
Method in brief: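 Solvent screen in 2-propanol, tetrahydrofuran, cyclohexane and toluene. Solubility of each test compound was determined in each neat solvent at room temperature and at 0 °C. Values are reported in mg/mL.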

[3] = solvent cyclohexane, RT (25-30 °C)
[4] = tetrahydrofuran, 0 °C, organic solvent or mixture, thermodynamic from solid
[5] = tetrahydrofuran, organic solvent or mixture, thermodynamic from solid
[6] = toluene, 0 °C, organic solvent or mixture, thermodynamic from solid
[7] = toluene, organic solvent or mixture, thermodynamic from solid
[8] = solvent 2-propanol, RT (25-30 °C)

Row | solubility ([2]; 2-propanol, 0 °C, organic solvent or mixture, thermodynamic from solid) [mg/mL] | solubility ([2]; 2-propanol, organic solvent or mixture, thermodynamic from solid) [mg/mL] | solubility ([2]; solvent cyclohexane, 0 °C) | solubility [2, 3] | solubility [2, 4] [mg/mL] | solubility [2, 5] [mg/mL] | solubility [2, 6] [mg/mL] | solubility [2, 7] [mg/mL] | solubility ([2]; solvent 2-propanol, 0 °C) | solubility [2, 8] | solubility ([2]; solvent tetrahydrofuran, 0 °C) [mg/mL] | solubility ([2]; solvent tetrahydrofuran, RT (25-30 °C)) [mg/mL] | solubility ([2]; solvent toluene, RT (25-30 °C)) [mg/mL] | SMILES | solubility [1]
1 | 25.4 (≈ 91.3 mM) | 46.5 (≈ 167 mM) | insoluble | insoluble | 105 (≈ 377 mM) | 170 (≈ 610 mM) | 42.9 (≈ 154 mM) | 44.3 (≈ 159 mM) |  |  |  |  |  | O=P(c1ccccc1)(c1ccccc1)c1ccccc1 [TPPO, Triphenylphosphine oxide] | almost insoluble
2 |  |  | insoluble | insoluble |  |  |  |  | 13.3 mg/mL | 60.4 mg/mL | 61.0 | 157.5 | 23.2 | CC(C)OC(=O)NNC(=O)OC(C)C.O=P(c1ccccc1)(c1ccccc1)c1ccccc1 [TPPO-H2DIAD, triphenylphosphine oxide-1,2-isopropylhydrazine dicarboxylate] | 
3 |  |  | insoluble | insoluble | 101 (≈ 277 mM) | 124 (≈ 342 mM) | 42.1 (≈ 116 mM) | 46.7 (≈ 128 mM) | insoluble | insoluble |  |  |  | CC(C)(C)OC(=O)N1C[C@@H](F)C[C@H]1CON1C(=O)c2ccccc2C1=O [compound-6, tert-Butyl (2S,4S)-2-{[(1,3-Dioxo-1,3-dihydro-2H-isoindol-2-yl)oxy]methyl}-4-fluoro-pyrrolidine-1-carboxylate] | 
